According to ChEMBL document CHEMBL3856258, “Phosphonate-based irreversible inhibitors of human γ-glutamyl transpeptidase (GGT). GGsTop is a non-toxic and highly selective inhibitor with critical electrostatic interaction with an active-site residue Lys562 for enhanced inhibitory activity” (Bioorg Med Chem, 2016):

What was measured:
Escherichia coli [1] = experiment: Genotoxicity in Escherichia coli WP2uvrA assessed as number of revertant colonies per plate at 20.6 ug/plate after 20 mins in presence of S9 fraction by Ames test (reference value: 26); type: toxicity; conditions: s9, 20 min
[2] = Cytotoxicity against CHL cells assessed as number of cells with numerical aberrations at 3300 ug/ml preincubated for 6 hrs followed by 18 hrs incubation in fresh medium in presence of S9 fraction by Giemsa staining-based microscopic analysis relative to control; type: toxicity, cell-based, Cricetulus griseus; conditions: chinese hamster
[3] = Cytotoxicity against CHL cells assessed as growth rate at 5.41 ug/ml preincubated for 6 hrs followed by 18 hrs incubation in fresh medium in absence of S9 fraction by MTT assay relative to control; type: toxicity, cell-based, Cricetulus griseus; conditions: chinese hamster, read-out: Activity
Salmonella typhimurium [4] = experiment: Genotoxicity in Salmonella typhimurium TA1535 assessed as number of revertant colonies per plate at 5000 ug/plate after 20 mins in presence of S9 fraction by Ames test (reference value: 13); type: toxicity, organism-based; conditions: salmonella enterica subsp. enterica serovar typhimurium
Escherichia coli [5] = experiment: Genotoxicity in Escherichia coli WP2uvrA assessed as number of revertant colonies per plate at 185 ug/plate after 20 mins in presence of S9 fraction by Ames test (reference value: 26); type: toxicity; conditions: s9, 20 min
[6] = Cytotoxicity against CHL cells assessed as growth rate at 5.41 ug/ml preincubated for 6 hrs followed by 18 hrs incubation in fresh medium in presence of S9 fraction by MTT assay relative to control; type: toxicity, cell-based, Cricetulus griseus; conditions: chinese hamster, read-out: Activity
Salmonella typhimurium [7] = experiment: Genotoxicity in Salmonella typhimurium TA1535 assessed as number of revertant colonies per plate at 61.7 ug/plate after 20 mins in presence of S9 fraction by Ames test (reference value: 13); type: toxicity, organism-based; conditions: salmonella enterica subsp. enterica serovar typhimurium
Rattus norvegicus = species on record: Rattus norvegicus; experiment: Cytotoxicity against Wistar rat […] assessed as morphological change up to 1 mM after 24 hrs by inverted microscopic analysis; type: toxicity
Procedure, shortened: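 Hepatic stellate cells isolated from male Wistar rats (300–350 g), identified by star-like shape and vitamin A autofluorescence, purity >95%. Plated at 5 × 10^5 cells/ml in DMEM with 10% FBS for 2 days, then kept serum-free 24 h at 37 °C. Exposed 24 h to 0, 10, 100 or 1000 µM in DMEM. Morphology checked by inverted microscopy.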

[8] = Cytotoxicity against CHL cells assessed as growth rate at 1320 ug/ml preincubated for 6 hrs followed by 18 hrs incubation in fresh medium in presence of S9 fraction by MTT assay relative to control; type: toxicity, cell-based, Cricetulus griseus; conditions: chinese hamster, read-out: Activity
[9] = Cytotoxicity against CHL cells assessed as growth rate at 211 ug/ml preincubated for 6 hrs followed by 18 hrs incubation in fresh medium in absence of S9 fraction by MTT assay relative to control; type: toxicity, cell-based, Cricetulus griseus; conditions: chinese hamster, read-out: Activity
Salmonella typhimurium [10] = experiment: Genotoxicity in Salmonella typhimurium TA1535 assessed as number of revertant colonies per plate at 20.6 ug/plate after 20 mins in absence of S9 fraction by Ames test (reference value: 15); type: toxicity, organism-based; conditions: salmonella enterica subsp. enterica serovar typhimurium
[11] = Cytotoxicity against CHL cells assessed as growth rate at 2.16 ug/ml after 24 hrs in absence of S9 fraction by MTT assay relative to control; type: toxicity, cell-based, Cricetulus griseus; conditions: chinese hamster, read-out: Activity
[12] = Cytotoxicity against CHL cells assessed as structural aberrations at 825 ug/ml preincubated for 6 hrs followed by 18 hrs incubation in fresh medium in presence of S9 fraction by Giemsa-staining-based microscopic analysis; type: toxicity, cell-based, Cricetulus griseus; conditions: chinese hamster
[13] = Cytotoxicity against human CCD-1059SK cells assessed as morphological change up to 1 mM after 24 hrs by inverted microscopic analysis; type: toxicity, cell-based
Procedure, shortened: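 Human skin fibroblasts (CCD-1059SK), passages 10–20, grown in DMEM with 10% FBS and antibiotics at 37 °C under 5% CO2. Plated at 3 × 10^4 cells/mL on chamber slides and pre-incubated 24 h. Then exposed 24 h to 0, 5, 10, 20, 50 or 1000 µM in DMEM (from aqueous solution); water-only control. Morphology checked by inverted microscopy.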

[14] = Cytotoxicity against CHL cells assessed as growth rate at 528 ug/ml preincubated for 6 hrs followed by 18 hrs incubation in fresh medium in absence of S9 fraction by MTT assay relative to control; type: toxicity, cell-based, Cricetulus griseus; conditions: chinese hamster, read-out: Activity
Salmonella typhimurium [15] = experiment: Genotoxicity in Salmonella typhimurium TA98 assessed as number of revertant colonies per plate at […] ug/plate after 20 mins in presence of S9 fraction by Ames test (reference value: 26); type: toxicity, organism-based; conditions: salmonella enterica subsp. enterica serovar typhimurium
Salmonella typhimurium [16] = experiment: Genotoxicity in Salmonella typhimurium TA1537 assessed as number of revertant colonies per plate at 556 ug/plate after 20 mins in presence of S9 fraction by Ames test (reference value: 15); type: toxicity, organism-based; conditions: salmonella enterica subsp. enterica serovar typhimurium
[17] = Cytotoxicity against CHL cells assessed as growth rate at 5.41 ug/ml after 24 hrs in absence of S9 fraction by MTT assay relative to control; type: toxicity, cell-based, Cricetulus griseus; conditions: chinese hamster, read-out: Activity
Salmonella typhimurium [18] = experiment: Genotoxicity in Salmonella typhimurium TA1537 assessed as number of revertant colonies per plate at 61.7 ug/plate after 20 mins in presence of S9 fraction by Ames test (reference value: 15); type: toxicity, organism-based; conditions: salmonella enterica subsp. enterica serovar typhimurium
Salmonella typhimurium [19] = experiment: Genotoxicity in Salmonella typhimurium TA1537 assessed as number of revertant colonies per plate at 556 ug/plate after 20 mins in absence of S9 fraction by Ames test (reference value: 9); type: toxicity, organism-based; conditions: salmonella enterica subsp. enterica serovar typhimurium
Salmonella typhimurium [20] = experiment: Genotoxicity in Salmonella typhimurium TA98 assessed as number of revertant colonies per plate at 185 ug/plate after 20 mins in presence of S9 fraction by Ames test (reference value: 26); type: toxicity, organism-based; conditions: salmonella enterica subsp. enterica serovar typhimurium
[21] = Cytotoxicity against CHL cells assessed as number of cells with numerical aberrations at 1650 ug/ml preincubated for 6 hrs followed by 18 hrs incubation in fresh medium in presence of S9 fraction by Giemsa staining-based microscopic analysis relative to control; type: toxicity, cell-based, Cricetulus griseus; conditions: chinese hamster
[22] = Cytotoxicity against CHL cells assessed as chromatid gap at 825 ug/ml preincubated for 6 hrs followed by 18 hrs incubation in fresh medium in presence of S9 fraction by Giemsa-staining-based microscopic analysis; type: toxicity, cell-based, Cricetulus griseus; conditions: chinese hamster
[23] = Cytotoxicity against CHL cells assessed as growth rate at 3300 ug/ml preincubated for 6 hrs followed by 18 hrs incubation in fresh medium in absence of S9 fraction by MTT assay relative to control; type: toxicity, cell-based, Cricetulus griseus; conditions: chinese hamster, read-out: Activity
[24] = Cytotoxicity against CHL cells assessed as growth rate at 1320 ug/ml preincubated for 6 hrs followed by 18 hrs incubation in fresh medium in absence of S9 fraction by MTT assay relative to control; type: toxicity, cell-based, Cricetulus griseus; conditions: chinese hamster, read-out: Activity
Salmonella typhimurium [25] = experiment: Genotoxicity in Salmonella typhimurium TA1535 assessed as number of revertant colonies per plate at 185 ug/plate after 20 mins in presence of S9 fraction by Ames test (reference value: 13); type: toxicity, organism-based; conditions: salmonella enterica subsp. enterica serovar typhimurium
Salmonella typhimurium [26] = experiment: Genotoxicity in Salmonella typhimurium TA1537 assessed as number of revertant colonies per plate at 20.6 ug/plate after 20 mins in absence of S9 fraction by Ames test (reference value: 9); type: toxicity, organism-based; conditions: salmonella enterica subsp. enterica serovar typhimurium
[27] = Cytotoxicity against CHL cells assessed as chromatid gap at 3300 ug/ml preincubated for 6 hrs followed by 18 hrs incubation in fresh medium in presence of S9 fraction by Giemsa-staining-based microscopic analysis; type: toxicity, cell-based, Cricetulus griseus; conditions: chinese hamster
Salmonella typhimurium [28] = experiment: Genotoxicity in Salmonella typhimurium TA98 assessed as number of revertant colonies per plate at 556 ug/plate after 20 mins in presence of S9 fraction by Ames test (reference value: 26); type: toxicity, organism-based; conditions: salmonella enterica subsp. enterica serovar typhimurium

SMILES: COP(=O)(CCC(N)C(=O)O)Oc1cccc(CC(=O)O)c1 (centres undefined)
- Activity (Escherichia coli [1]): 30
- Activity [2]: 1%
- viability at 18 h, 5.41 ug/ml [3]: 103%
- Activity (Salmonella typhimurium [4]): 11
- Activity (Escherichia coli [5]): 28
- viability at 18 h, 5.41 ug/ml [6]: 102%
- Activity (Salmonella typhimurium [7]): 9
- Activity (Rattus norvegicus): Non-Toxic
- viability at 18 h, 1320 ug/ml [8]: 95.7%
- viability at 18 h, 211 ug/ml [9]: 101%
- Activity (Salmonella typhimurium [10]): 15
- viability at 24 h, 2.16 ug/ml [11]: 98%
- Activity [12]: 1%
- Activity [13]: Non-Toxic
- viability at 18 h, 528 ug/ml [14]: 101%
- Activity (Salmonella typhimurium [15]): 25
- Activity (Salmonella typhimurium [16]): 16
- viability at 24 h, 5.41 ug/ml [17]: 105%
- Activity (Salmonella typhimurium [18]): 17
- Activity (Salmonella typhimurium [19]): 11
- Activity (Salmonella typhimurium [20]): 34
- Activity [21]: 0%
- Activity [22]: 0%
- viability at 18 h, 3300 ug/ml [23]: 97.1%
- viability at 18 h, 1320 ug/ml [24]: 95.7%
- Activity (Salmonella typhimurium [25]): 13
- Activity (Salmonella typhimurium [26]): 9
- Activity [27]: 0%
- Activity (Salmonella typhimurium [28]): 28
